Usually Ki stands for the equilibrium dissociation constant of an inhibitor or competing ligand from its target. High values mean lower affinity, low ones higher affinity.

Substitutions are numbered along the chain they refer to. The source made the active and inactive calls. The rule behind the calls is not given here.

For the first experiment, the target named is T1, Lysosomal acid glucosylceramidase (Homo sapiens, UniProt P04062).
T1 sequence (P04062 whole entry): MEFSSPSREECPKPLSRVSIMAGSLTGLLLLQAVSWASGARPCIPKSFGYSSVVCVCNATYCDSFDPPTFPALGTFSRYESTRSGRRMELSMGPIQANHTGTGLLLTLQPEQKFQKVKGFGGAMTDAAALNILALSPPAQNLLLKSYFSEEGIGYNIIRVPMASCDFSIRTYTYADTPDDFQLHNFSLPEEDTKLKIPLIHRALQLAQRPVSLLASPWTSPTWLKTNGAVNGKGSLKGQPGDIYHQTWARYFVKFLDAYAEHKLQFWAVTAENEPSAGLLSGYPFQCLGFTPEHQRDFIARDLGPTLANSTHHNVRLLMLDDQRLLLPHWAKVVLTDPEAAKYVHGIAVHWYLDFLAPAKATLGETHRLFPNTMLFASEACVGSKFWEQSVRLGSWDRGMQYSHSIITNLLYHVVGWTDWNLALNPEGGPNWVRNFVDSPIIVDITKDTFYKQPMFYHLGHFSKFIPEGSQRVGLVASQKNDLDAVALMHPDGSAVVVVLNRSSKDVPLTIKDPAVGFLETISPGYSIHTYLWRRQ
Nature of the experiment: Competitive inhibition of wild type human glucocerebrosidase using 2,4-dinitrophenyl beta-D-glucopyranoside as substrate after 3 mins by Dixon and Line-Weaver Burk plot analysis at pH 5. The essentials: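 Continuous UV assay with 4.0 nM GBA and 2,4-dinitrophenyl β-D-glucoside, started by adding enzyme. A400 was followed, linear over 3 min. Three substrate levels were run at about seven inhibitor levels (0.2–5 Ki), with nonlinear fit to a competitive model checked by Dixon and Lineweaver–Burk plots.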
Compound `CCCC(=O)NCCSCC[C@H]1NC[C@@H](O)[C@H](O)[C@H]1O` gave a Ki of 200 nM.
Regarding `CCSCC[C@H]1NC[C@@H](O)[C@H](O)[C@H]1O`, the inhibition constant Ki amounted to 180 nM.
Same read-out and setting: with `CCN(CC)C(=O)CCCSCC[C@H]1NC[C@@H](O)[C@H](O)[C@H]1O` the figure was 250 nM.

A further experiment addresses T1, Lysosomal acid glucosylceramidase. Nature of the experiment: Competitive inhibition of wild type human glucocerebrosidase using 4-methylumbelliferyl beta-D-glucopyranoside as substrate after 15 mins by Dixon and Line-Weaver Burk plot analysis […].
As for `CCCCSCC[C@H]1NC[C@@H](O)[C@H](O)[C@H]1O`, the affinity corresponds to a Ki of 18 nM.
Consider `CC(C)CCSCC[C@H]1NC[C@@H](O)[C@H](O)[C@H]1O`, for which the Ki was determined as 4.4 nM.
Compound `O[C@@H]1[C@@H](O)[C@@H](CCSCc2ccccc2)NC[C@H]1O` yielded an inhibition constant (Ki) of 19 nM.

The target of another experiment is Lysosomal alpha-glucosidase (Homo sapiens) (UniProt P10253). Description: Inhibition of human lysosomal alpha-glucosidase using 4-methylumbelliferyl alpha-D-glucopyranoside as substrate at 200 uM by fluorimetric analysis. The essentials:
(§1)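 Enzyme source was a lysosomal-enzyme-enriched ConA-bound human placental fraction, run in 100 mM citrate–phosphate pH 4.5 with 0.025% human serum albumin at 37 °C. Compound was tested at 200 μM in triplicate. An equal volume of 4-MU substrate was added: α-Glc 3.0 mM (α-glucosidase), α-Gal 1.0 mM (α-galactosidase), β-Gal 0.5 mM (β-galactosidase). Reactions were stopped with 4-fold excess 100 mM aminomethylpropanol and fluorescence read at 365/460 nm.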
In the case of `CCCCSCC[C@H]1NC[C@@H](O)[C@H](O)[C@H]1O`, the inhibition entry is “inactive”.
On the same count and under the same terms, then `CC(C)CCSCC[C@H]1NC[C@@H](O)[C@H](O)[C@H]1O`, with “inactive”.
With `O[C@@H]1[C@@H](O)[C@@H](CCSCc2ccccc2)NC[C@H]1O`, the inhibition result is “inactive”.
Still for that read-out and setting: with `CCCC(=O)NCCSCC[C@H]1NC[C@@H](O)[C@H](O)[C@H]1O` the entry was “inactive”; with `CCSCC[C@H]1NC[C@@H](O)[C@H](O)[C@H]1O`, “inactive”; with `O[C@H]1[C@H](O)CNC[C@@H]1O`, “inactive”.
Turning to `CCN(CC)C(=O)CCCSCC[C@H]1NC[C@@H](O)[C@H](O)[C@H]1O`, the inhibition entry is “inactive”.

The species entered for a further experiment is Homo sapiens. Description: Inhibition of human lysosomal alpha-galactosidase using 4-methylumbelliferyl alpha-D-galactopyranoside as substrate at 200 uM by fluorimetric analysis. The essentials: as §1
For the compound `CCCCSCC[C@H]1NC[C@@H](O)[C@H](O)[C@H]1O`, the inhibition entry is “inactive”.
As for `CC(C)CCSCC[C@H]1NC[C@@H](O)[C@H](O)[C@H]1O`, the inhibition entry is “inactive”.
`O[C@@H]1[C@@H](O)[C@@H](CCSCc2ccccc2)NC[C@H]1O`: the inhibition entry was “inactive”.
Turning to `CCCC(=O)NCCSCC[C@H]1NC[C@@H](O)[C@H](O)[C@H]1O`, the inhibition entry was “inactive”.
Consider `CCSCC[C@H]1NC[C@@H](O)[C@H](O)[C@H]1O`, for which the inhibition entry was “inactive”.
Take `O[C@H]1[C@H](O)CNC[C@@H]1O`: the inhibition result was “inactive”.
For `CCN(CC)C(=O)CCCSCC[C@H]1NC[C@@H](O)[C@H](O)[C@H]1O`, the inhibition entry was “inactive”.

For a further experiment, the target named is T2, Beta-galactosidase (Homo sapiens) (UniProt P16278).
T2 sequence (whole entry): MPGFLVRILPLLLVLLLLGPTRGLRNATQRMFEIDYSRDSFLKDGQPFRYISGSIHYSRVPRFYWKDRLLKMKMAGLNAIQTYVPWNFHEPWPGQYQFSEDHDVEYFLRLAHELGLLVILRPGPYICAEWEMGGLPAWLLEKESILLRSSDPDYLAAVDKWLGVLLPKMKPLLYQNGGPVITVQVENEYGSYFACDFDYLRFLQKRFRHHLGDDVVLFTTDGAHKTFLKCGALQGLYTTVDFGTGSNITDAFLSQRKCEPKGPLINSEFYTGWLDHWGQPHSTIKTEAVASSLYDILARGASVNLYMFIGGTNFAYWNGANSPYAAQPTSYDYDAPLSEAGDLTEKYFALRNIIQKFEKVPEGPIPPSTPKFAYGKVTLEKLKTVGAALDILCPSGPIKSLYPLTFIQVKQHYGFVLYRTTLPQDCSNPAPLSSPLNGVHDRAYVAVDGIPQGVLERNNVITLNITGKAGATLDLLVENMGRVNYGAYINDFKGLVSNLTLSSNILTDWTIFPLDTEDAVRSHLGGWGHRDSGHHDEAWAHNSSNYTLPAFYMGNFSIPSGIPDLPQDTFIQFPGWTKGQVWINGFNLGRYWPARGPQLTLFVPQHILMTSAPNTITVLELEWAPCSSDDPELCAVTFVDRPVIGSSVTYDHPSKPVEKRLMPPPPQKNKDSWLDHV
Description: Inhibition of human lysosomal beta-galactosidase using 4-methylumbelliferyl beta-Dgalactopyranoside as substrate at 200 uM by fluorimetric analysis. Summed up: as §1
As to `CCCCSCC[C@H]1NC[C@@H](O)[C@H](O)[C@H]1O`, the inhibition entry was “inactive”.
Consider `CC(C)CCSCC[C@H]1NC[C@@H](O)[C@H](O)[C@H]1O`, for which the inhibition result was “inactive”.
For the compound `O[C@@H]1[C@@H](O)[C@@H](CCSCc2ccccc2)NC[C@H]1O`, the inhibition entry was “inactive”.
For `CCCC(=O)NCCSCC[C@H]1NC[C@@H](O)[C@H](O)[C@H]1O`, the inhibition result was “inactive”.
Consider `CCSCC[C@H]1NC[C@@H](O)[C@H](O)[C@H]1O`, for which the inhibition result is “inactive”.
Take `O[C@H]1[C@H](O)CNC[C@@H]1O`: the inhibition result is “inactive”.
Still for that read-out and setting: with `CCN(CC)C(=O)CCCSCC[C@H]1NC[C@@H](O)[C@H](O)[C@H]1O` the entry was “inactive”.

A further experiment deals with T3, Lysosomal acid glucosylceramidase (Homo sapiens) (UniProt P04062).
T3 sequence (whole entry): T1 sequence (P04062 whole entry)
Description: Thermal denaturation of human glucocerebrosidase by differential scanning fluorimetry assessed as change in melting temperature at 100 uM and pH 7.
Turning to `CCCCSCC[C@H]1NC[C@@H](O)[C@H](O)[C@H]1O`, the deltaTm is 11 K.
Take `CC(C)CCSCC[C@H]1NC[C@@H](O)[C@H](O)[C@H]1O`: the deltaTm came out at 14 K.
For the compound `O[C@@H]1[C@@H](O)[C@@H](CCSCc2ccccc2)NC[C@H]1O`, the deltaTm is 13 K.
As for `CCCC(=O)NCCSCC[C@H]1NC[C@@H](O)[C@H](O)[C@H]1O`, the deltaTm came out at 8.2 K.
As for `CCSCC[C@H]1NC[C@@H](O)[C@H](O)[C@H]1O`, the deltaTm came to 7 K.
As to `O[C@H]1[C@H](O)CNC[C@@H]1O`, the deltaTm stood at 3.6 K.
Consider `CCN(CC)C(=O)CCCSCC[C@H]1NC[C@@H](O)[C@H](O)[C@H]1O`, for which the deltaTm was 10 K.

The test system of the next experiment is T4, Lysosomal acid glucosylceramidase (Homo sapiens), P04062 [N409S].
T4 sequence (whole entry): T1 sequence (P04062 whole entry) with N409S
Nature of the experiment: Activation of intracellular glucocerebrosidase p.N370S mutant in gaucher patient fibroblast using 4-methylumbelliferyl beta-D-glucopyranoside as substrate relative to control.
Regarding `CCCCSCC[C@H]1NC[C@@H](O)[C@H](O)[C@H]1O`, the fold change (FC) came out at 2.4.
In turn, `CC(C)CCSCC[C@H]1NC[C@@H](O)[C@H](O)[C@H]1O` registered a fold change (FC) of 2.
`O[C@@H]1[C@@H](O)[C@@H](CCSCc2ccccc2)NC[C@H]1O` showed a fold change (FC) of 2.1.
Regarding `CCCC(=O)NCCSCC[C@H]1NC[C@@H](O)[C@H](O)[C@H]1O`, the fold change (FC) is 2.7.
In the case of `CCSCC[C@H]1NC[C@@H](O)[C@H](O)[C@H]1O`, the fold change (FC) is 2.5.
`O[C@H]1[C@H](O)CNC[C@@H]1O` had a fold change (FC) of 1.5.
Take `CCN(CC)C(=O)CCCSCC[C@H]1NC[C@@H](O)[C@H](O)[C@H]1O`: the fold change (FC) came to 2.7.

For a further experiment, the species on record is Homo sapiens. Nature of the experiment: Activation of intracellular glucocerebrosidase p.L444P mutant in gaucher patient fibroblast using 4-methylumbelliferyl beta-D-glucopyranoside as substrate relative to control.
`CCCCSCC[C@H]1NC[C@@H](O)[C@H](O)[C@H]1O` yielded a fold change (FC) of 1.3.
For `CC(C)CCSCC[C@H]1NC[C@@H](O)[C@H](O)[C@H]1O`, the fold change (FC) worked out at 1.2.
`O[C@@H]1[C@@H](O)[C@@H](CCSCc2ccccc2)NC[C@H]1O` had a fold change (FC) of 1.1.
The compound `CCCC(=O)NCCSCC[C@H]1NC[C@@H](O)[C@H](O)[C@H]1O` showed a fold change (FC) of 1.3.
Compound `CCSCC[C@H]1NC[C@@H](O)[C@H](O)[C@H]1O` had a fold change (FC) of 1.3.
`O[C@H]1[C@H](O)CNC[C@@H]1O` came in with a fold change (FC) of 1.1.
Same read-out and setting: with `CCN(CC)C(=O)CCCSCC[C@H]1NC[C@@H](O)[C@H](O)[C@H]1O` the figure was 1.3.

The next experiment has as its system T4, Lysosomal acid glucosylceramidase (Homo sapiens), P04062 [N409S]. Nature of the experiment: Activation of intracellular glucocerebrosidase p.N370S mutant in gaucher patient fibroblast using 4-methylumbelliferyl beta-D-glucopyranoside as substrate assessed as concentration at which 50% of maximum increase in activity.
For the compound `CCCCSCC[C@H]1NC[C@@H](O)[C@H](O)[C@H]1O`, the Activity was 18 nM.
On to `CC(C)CCSCC[C@H]1NC[C@@H](O)[C@H](O)[C@H]1O`, for which the Activity is 1.2 nM.
As to `O[C@@H]1[C@@H](O)[C@@H](CCSCc2ccccc2)NC[C@H]1O`, the Activity amounted to 1.6 nM.
Still for that read-out and setting: then `CCCC(=O)NCCSCC[C@H]1NC[C@@H](O)[C@H](O)[C@H]1O`, with 2700 nM; and `CCSCC[C@H]1NC[C@@H](O)[C@H](O)[C@H]1O`, with 600 nM.
For `O[C@H]1[C@H](O)CNC[C@@H]1O`, the Activity is 24000 nM.
With `CCN(CC)C(=O)CCCSCC[C@H]1NC[C@@H](O)[C@H](O)[C@H]1O`, the Activity came out at 800 nM.

A further experiment is filed under the species Homo sapiens. Description: Activation of intracellular glucocerebrosidase p.L444P mutant in gaucher patient fibroblast using 4-methylumbelliferyl beta-D-glucopyranoside as substrate assessed as concentration at which 50% of maximum increase in activity.
With `CCCCSCC[C@H]1NC[C@@H](O)[C@H](O)[C@H]1O`, the Activity stood at 12 nM.
Turning to `CC(C)CCSCC[C@H]1NC[C@@H](O)[C@H](O)[C@H]1O`, the Activity came to 0.3 nM.
On the same count and under the same terms, with `O[C@@H]1[C@@H](O)[C@@H](CCSCc2ccccc2)NC[C@H]1O` the figure was 2.6 nM; with `CCCC(=O)NCCSCC[C@H]1NC[C@@H](O)[C@H](O)[C@H]1O`, 2900 nM.
Take `CCSCC[C@H]1NC[C@@H](O)[C@H](O)[C@H]1O`: the Activity was determined as 300 nM.
The same measure, in the same setting: with `O[C@H]1[C@H](O)CNC[C@@H]1O` the figure was 44600 nM; with `CCN(CC)C(=O)CCCSCC[C@H]1NC[C@@H](O)[C@H](O)[C@H]1O`, 500 nM.

These data come from ChEMBL document CHEMBL2029267, “Rapid assembly of a library of lipophilic iminosugars via the thiol-ene reaction yields promising pharmacological chaperones for the treatment of Gaucher disease” (J Med Chem, 2012).
